# Many of the other results were omitted from the sample, so hits are more common in it than they were.
# ABCB1 inh = human ABCB1 inhibition, ABCG2 as counter-screen; CCRF-Adr cells, JC-1 efflux, flow cytometry; inhibition, % at 6.6 µM; 190,000 compounds, 0.067% hits; in the data active means inhibition above about 40%;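 further: 0% = vehicle and 100% = reference inhibitor; higher value means more JC-1 retained so stronger ABCB1 efflux block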
# L major viab = inhibitors of Leishmania major promastigote growth; inhibition, % at 10 µM; Leishmania major promastigotes, resazurin fluorescence viability; 200,000 compounds, 9% hits;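 further: promastigotes grown with compound for 44 hours at 28 °C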
# GSH fluor = compound fluoresces at 488/530 nm on GSH beads. fluorescence (KMESF) at 10 µM. AID 1776. 190,000 compounds, 0.25% hits. GSH beads flow cytometry, compound fluorescence 488/530 nm; hits give high values; in the data active means fluorescence above about 89;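 further: glutathione beads carrying GST-tagged Bcl family fusion proteins plus one bare bead set; values are compound well signal with DMSO vehicle wells as background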
# Avidin bead fluor = compound fluoresces at 488/530 nm on avidin beads; compound fluorescence 488/530 nm, flow cytometry; hits give high values; fluorescence (KMESF) at 10 µM; 220,000 compounds, 0.38% hits; AID 1775; in the data active means fluorescence above about 47
# ABCG2 inh = human ABCG2 inhibition, ABCB1 as counter-screen | IgMXP3 cells, JC-1 efflux, flow cytometry | Q9UNQ0 | 190,000 compounds, 0.1% hits | inhibition, % at 6.6 µM;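 active means inhibition above 80%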;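 further: 0% = DMSO and 100% = nicardipine control wells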
#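 Assay system – ABCG2 IgMXP3 and barcoded ABCB1 CCRF-Adr cell mix · Input – 3 million cells/mL in well · Reagent – JC-1 fluorescent substrate · Compound – single test compound dose, 6.6 µM final · Timing – 10 min exposure at 25 °C with rotation, no wash · Detection – flow cytometry of retained JC-1 fluorescence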
# PKD1 kinase inh = inhibitors of human PKD1 kinase; Q15139; PKD1 kinase fluorescence polarization assay; inhibition, % (no concentration beside the values); 200,000 compounds, 0.056% hits
# Numbers without * were called inactive; nt = not tested or not shown. Unless noted, no stated cut-off is given here; in the data, active means inhibition above about 50%; inactive means the rest.
SMILES,ABCB1 inh,L major viab,GSH fluor,Avidin bead fluor,ABCG2 inh,PKD1 kinase inh
N#Cc1ccc(C(=O)N/N=C/c2cn(CC(=O)O)c3ccccc23)c(F)c1,0,58*,20,12,0,-10
O=C(NNC(=O)c1ccc([N+](=O)[O-])cc1Cl)c1ccncc1,0,84*,7,16,1,2
c1ccc(CN(Cc2cccs2)C(c2cccs2)c2nnnn2C2CCCC2)cc1 (stereo not given),1,89*,16,4,1,-10
COc1ccc(N2C3=C(CC4=C2CCCC4=O)C(=O)CCC3)cc1,1,26,20,3,1,-5
O=C(N/N=C/c1ccc2cccc(OCc3ccccc3)c2n1)c1ccc(Br)cc1,-1,75*,8,16,-2,3
COc1ccccc1Nc1nnc(SCC(=O)NC(=O)Nc2ccc3c(c2)OCCO3)s1,2,56*,5,14,1,3
CN(c1cccc(Cl)c1)S(=O)(=O)c1cccc(C(=O)Nc2nc3ccccc3[nH]2)c1,1,99*,11,6,3,8
CC/C(=N/NC(=O)c1ccc(Br)o1)c1ccc(Cl)cc1,nt,-2,12,6,5,1
Cc1ccc2nc(NC(=O)CSc3nnc(C)c(=O)n3N)sc2c1,0,54*,10,15,16,-14
CC(C)CCc1noc(CN2CCN(c3ccc(Cl)cn3)CC2)n1,1,-3,8,3,1,4
COc1ccc2nc(C)cc(Nc3ccccc3O)c2c1,0,59*,8,8,5,-5
NS(=O)(=O)c1ccc(Nc2nc(-c3ccc(O)cc3O)cs2)cc1,1,63*,17,9,5,6
Cc1ccc(-c2cnc(NCc3cc4c(cc3[N+](=O)[O-])OCO4)n2C)cc1C,2,95*,14,7,21,-4
COc1ccc(CNC(=S)NCc2ccc(OC)cc2)cc1,0,6,13,13,1,-9
O=C(/C=C/c1cc(Br)ccc1O)c1ccco1,nt,nt,nt,6,nt,nt
CCN1CCN(CC(O)COC(c2ccccc2)c2ccccc2)CC1 (stereo not given),0,0,12,20,0,-9
c1ccc2c(c1)sc1nnnn12,0,-8,24,13,2,-3
CCN1CCCC1Cn1cnc2c([nH]c3ccc(C)cc32)c1=O (stereo not given),1,52*,13,35,2,4
CCC(=NCCc1c(C)[nH]c2ccccc12)C1=C(O)CC(c2ccccc2)CC1=O (stereo not given),7,96*,9,5,28,-9
O=C(Cn1c(/C=C/c2ccccc2)nc2ccccc21)Nc1ccc(F)cc1,-1,63*,15,5,-4,13
CCC(=O)Nc1nnc(Cc2ccccc2)s1,1,-5,16,10,2,-5
COc1ccc(NC(=O)CC2C(=O)N(c3cccc(OC)c3)C(=O)N2CCC(C)C)cc1 (stereo not given),0,1,7,7,1,-2
CCn1c(NC(=O)Nc2ccccc2OC)nc2ccccc21,0,20,14,32,1,5
CCn1ccnc1C(O)c1cccc(OC)c1OC (stereo not given),0,-5,15,9,0,3
CCCCC(O)(CCCC)C(=O)NN(C(=O)c1cccnc1Cl)c1ccccc1,nt,nt,nt,6,nt,nt
SMILES,ABCB1 inh,L major viab,GSH fluor,Avidin bead fluor,ABCG2 inh,PKD1 kinase inh
Cc1cccc(NC(=S)NCCCN2CCOCC2)c1,0,0,13,12,0,-2
Cc1ccc(S(=O)(=O)N(C)C)cc1-n1c(SCC(=O)Nc2ccc(F)cc2)nc2ccccc2c1=O,2,33,19,11,0,-1
O=c1c2ccccc2n(Cc2cccc(F)c2)c(=O)n1C1CCCC1,0,64*,37,8,2,-7
FC(F)(F)c1ccc(-n2ccnc2)nc1,1,-7,265*,5,2,1
Nc1ccc2c(c1)N1CCN=C1S2,0,0,6,6,0,5
CC1CC(C)CN(C(=O)/C(=C\c2ccccc2)c2ccccc2)C1 (stereo not given),nt,96*,9,16,6,-20
CSCC(C)N1CCC(CO)(CCCc2ccccc2)CC1 (stereo not given),0,91*,18,6,0,-7
OCC1(Cc2ccc(Cl)cc2)CCN(CC2CC=CCC2)CC1 (stereo not given),0,87*,14,3,3,5
Cc1cc(N2C(=O)C3C4CCC(C4)C3C2=O)no1 (stereo not given),1,-4,22,5,3,-6
O=C(CSc1n[nH]c(=O)[nH]c1=O)N/N=C/c1ccccc1,2,56*,215*,10,4,4
Cc1cc2nc(SCC(=O)N(C)C)c3c(c2cc1C)CCCC3,0,93*,46,8,0,-8
C/C(=C\C(=O)c1ccncc1)Nc1ccccc1O,1,57*,24,5,5,3
COCCCNCC1C(Oc2ccc(Cl)cc2)C(=O)N1c1ccccc1C (stereo not given),9,84*,7,9,18,-4
O=S(=O)(c1ccc(OCC(O)CNCc2ccco2)c(Cl)c1)N1CCOCC1 (stereo not given),-2,-4,26,14,-2,3
CCOC(=O)c1c(C)nc2cc(C)cc(C)n12,0,2,12,6,1,-2
O=C(Cc1csc(-c2ccccc2)n1)Nc1ccc(C(F)(F)F)cc1,0,87*,4,14,17,-4
CC(C)C1C(c2ccccc2)N(C)C(c2ccccc2)CC1(O)c1ccccc1 (stereo not given),nt,40,17,5,nt,-4
O=C(O)c1cnc(-c2ccccc2)nc1-c1ccccc1,0,-2,10,16,1,-2
Cc1ccc(N=Nc2c(C)[nH]n(C(N)=S)c2=O)cc1,0,29,12,19,2,1
CCn1c(CCNC(=O)c2ccc(OC)cc2)nnc1SCc1ccc(Cl)cc1Cl,4,91*,9,16,10,-5
CC(C)CCNC(=O)c1ccc(Cl)c(NC(=O)Cc2ccccc2)c1,1,6,6,1,10,-4
C=C(C)C1Cc2c(C)nn(-c3cc(C)c4ccccc4n3)c2C1 (stereo not given),nt,-1,nt,nt,nt,-1
COc1cc([N+](=O)[O-])ccc1NC(=O)CN(C)C,0,-2,28,11,4,1
COc1ccc(/C=C/C(=O)NC(=S)NNC(=O)c2c(-c3ccccc3)noc2C)cc1,0,3,19,13,-1,-6
